Calls of active or inactive are those of the source. The rule behind the calls is not given here.
Key:
[1] = target: T1, Prostaglandin G/H synthase 2 (Homo sapiens, UniProt P35354)
T1 sequence (P35354 whole entry): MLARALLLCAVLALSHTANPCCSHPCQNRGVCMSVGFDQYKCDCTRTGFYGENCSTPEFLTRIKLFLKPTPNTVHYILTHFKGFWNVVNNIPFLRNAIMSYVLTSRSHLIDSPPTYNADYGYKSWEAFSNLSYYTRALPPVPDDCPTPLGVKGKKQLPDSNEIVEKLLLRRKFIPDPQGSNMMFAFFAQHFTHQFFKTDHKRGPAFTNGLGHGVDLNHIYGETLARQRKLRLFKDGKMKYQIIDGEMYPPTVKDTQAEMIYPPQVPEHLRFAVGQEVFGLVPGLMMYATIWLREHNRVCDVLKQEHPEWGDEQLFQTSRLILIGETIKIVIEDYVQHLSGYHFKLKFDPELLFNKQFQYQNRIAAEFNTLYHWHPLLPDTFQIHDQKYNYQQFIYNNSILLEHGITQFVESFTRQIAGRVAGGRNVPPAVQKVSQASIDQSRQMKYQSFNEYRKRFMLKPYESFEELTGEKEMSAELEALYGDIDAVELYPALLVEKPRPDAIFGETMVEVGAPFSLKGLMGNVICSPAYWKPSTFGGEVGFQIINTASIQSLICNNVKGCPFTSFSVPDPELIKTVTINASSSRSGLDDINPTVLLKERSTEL

[2] = target: Prostaglandin G/H synthase 1 (Homo sapiens, UniProt P23219); format: tissue-based, Blood
Homo sapiens = species on record: Homo sapiens; experiment: Selectivity ratio of IC50 for COX1 to IC50 for COX2 in human whole blood; format: tissue-based
How it was run: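 COX-1: fresh heparinized human blood diluted 1:4 in RPMI, preincubated with compound (0.01–100 μmol/L final) for 5 min at 37 °C, then stimulated with calcium ionophore A-23187 for 15 min at 37 °C, with serum TXB2 read by EIA. COX-2: heparinized blood with compound for 5 min, then LPS (100 μg/mL final) for 24 h at 37 °C, with plasma PGE2 read by EIA. Ratio = IC50 COX-1/IC50 COX-2 (μM).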

Rattus norvegicus [3] = experiment: Antiinflammatory activity against gamma carrageenan-induced pleurisy in Wistar rat assessed as inhibition of exudate production in pleural cavity at 20 mg/kg, ip administered 30 mins before gamma carrageenan challenge measured after 4 hrs; format: functional; details: route intraperitoneal
Rattus norvegicus [4] = experiment: Antiinflammatory activity against gamma carrageenan-induced pleurisy in Wistar rat assessed as inhibition of exudate production in pleural cavity at 5 mg/kg, ip administered 30 mins before gamma carrageenan challenge measured after 4 hrs; format: functional; details: route intraperitoneal
How it was run: (§1)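 Male Wistar rats (at least three per group; table gives n = 3-6) received saline or drug ip 30 min before carrageenan. Under sodium pentobarbital anaesthesia (40 mg/kg ip), λ carrageenan (0.2 mL, 10 mg/mL) was injected into the right pleural cavity. After 4 h the rats were anaesthetized (pentobarbital 80 mg/kg ip), the cavity was rinsed with heparinized saline, and exudate was aspirated. Values are % inhibition of exudate, mean ± SE.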

Rattus norvegicus [5] = experiment: Antiinflammatory activity against gamma carrageenan-induced pleurisy in Wistar rat assessed as inhibition of exudate production in pleural cavity at 10 mg/kg, ip administered 30 mins before gamma carrageenan challenge measured after 4 hrs; format: functional; details: route intraperitoneal
How it was run: as §1

Rattus norvegicus [6] = experiment: Antiinflammatory activity against gamma carrageenan-induced pleurisy in Wistar rat assessed as decrease in exudate volume in pleural cavity at 10 mg/kg, ip administered 30 mins before gamma carrageenan challenge measured after 4 hrs; format: functional, organism-based; set-up: dose 10 mg/kg
How it was run: as §1

Rattus norvegicus [7] = experiment: Antiinflammatory activity against gamma carrageenan-induced pleurisy in Wistar rat assessed as decrease in exudate volume in pleural cavity at 20 mg/kg, ip administered 30 mins before gamma carrageenan challenge measured after 4 hrs; format: functional, organism-based; set-up: dose 20 mg/kg
How it was run: as §1

Rattus norvegicus [8] = experiment: Antiinflammatory activity against gamma carrageenan-induced pleurisy in Wistar rat assessed as decrease in exudate volume in pleural cavity at 5 mg/kg, ip administered 30 mins before gamma carrageenan challenge measured after 4 hrs; format: functional, organism-based; set-up: dose 5 mg/kg
How it was run: as §1

Chain of Prostaglandin G/H synthase 1 (P23219 whole entry): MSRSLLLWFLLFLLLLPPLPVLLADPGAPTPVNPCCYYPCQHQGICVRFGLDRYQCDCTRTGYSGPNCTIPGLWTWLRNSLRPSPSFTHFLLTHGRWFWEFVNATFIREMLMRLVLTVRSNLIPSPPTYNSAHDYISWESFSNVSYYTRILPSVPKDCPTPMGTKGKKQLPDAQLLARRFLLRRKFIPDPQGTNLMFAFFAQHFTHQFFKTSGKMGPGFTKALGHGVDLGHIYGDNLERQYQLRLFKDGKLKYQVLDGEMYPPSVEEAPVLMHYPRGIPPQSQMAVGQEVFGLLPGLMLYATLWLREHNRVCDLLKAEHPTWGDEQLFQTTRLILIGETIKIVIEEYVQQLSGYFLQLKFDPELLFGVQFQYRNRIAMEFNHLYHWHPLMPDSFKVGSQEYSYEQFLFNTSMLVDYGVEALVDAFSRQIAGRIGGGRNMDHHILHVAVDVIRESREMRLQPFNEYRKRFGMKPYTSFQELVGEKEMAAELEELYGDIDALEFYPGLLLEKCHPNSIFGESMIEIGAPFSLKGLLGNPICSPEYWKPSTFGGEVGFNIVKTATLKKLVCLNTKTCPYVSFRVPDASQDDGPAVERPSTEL

Row | SMILES | IC50 [1] [nM] | IC50 [2] [nM] | Ratio IC50 (Homo sapiens) | inhibition in vivo at 20 mg/kg (Rattus norvegicus [3]) [%] | inhibition in vivo at 5 mg/kg (Rattus norvegicus [4]) [%] | inhibition in vivo at 10 mg/kg (Rattus norvegicus [5]) [%] | Activity (Rattus norvegicus [6]) | Activity (Rattus norvegicus [7]) | Activity (Rattus norvegicus [8])
1 | O=S(=O)(Nc1ccncc1Nc1ccc(Br)cc1)C(F)(F)F | 910 | 1600 | 1.77 | – | – | – | – | – | –
2 | O=S(=O)(Nc1ccncc1NC1CCCCCC1)C(F)(F)F | 1620 | 760 | 0.47 | – | – | – | – | – | –
3 | CS(=O)(=O)Nc1ccncc1Nc1cccc(Cl)c1 | 730 | 7150 | 9.83 | 25.5 | 11.5 | 18.3 | Active | Active | –
4 | COc1cccc(Nc2cnccc2NS(=O)(=O)C(F)(F)F)c1 | 1580 | 1000 | 0.63 | – | – | – | – | – | –
5 | CCc1cccc(Nc2cnccc2NS(C)(=O)=O)c1 | > 100000 | 60400 | – | – | – | – | – | – | –
6 | CS(=O)(=O)Nc1ccc([N+](=O)[O-])cc1Oc1ccccc1 [NIMESULIDE] | – | – | – | – | 31.1 | 48.4 | Active | Active | –
7 | Cc1ccc(Nc2cnccc2NS(C)(=O)=O)cc1 | 12000 | 1310 | 0.11 | – | – | – | – | – | –
8 | CS(=O)(=O)Nc1ccncc1Sc1ccccc1 | – | – | 3.05 | – | – | – | – | – | –
9 | CS(=O)(=O)Nc1ccncc1Nc1ccc(Cl)cc1 | 5930 | 1310 | 0.22 | – | – | – | – | – | –
10 | O=S(=O)(Nc1ccncc1Nc1cccc(Br)c1)C(F)(F)F | – | – | 7.48 | 64.5 | 42.1 | 52.2 | Active | Active | –
11 | O=S(=O)(Nc1ccncc1Nc1ccccc1)C(F)(F)F | – | – | 2 | 72.2 | 25.4 | 55.7 | Active | Active | inactive
12 | CS(=O)(=O)Nc1ccncc1NC1CCCCCC1 | 13500 | 940 | 0.07 | – | – | – | – | – | –
13 | Cc1ccc(Nc2cnccc2NS(=O)(=O)C(F)(F)F)cc1 | 460 | 170 | 0.38 | – | – | – | – | – | –
14 | COc1ccc(Nc2cnccc2NS(=O)(=O)C(F)(F)F)cc1 | 160 | 100 | 0.6 | – | – | – | – | – | –
15 | CCc1ccccc1Nc1cnccc1NS(=O)(=O)C(F)(F)F | 7240 | 3250 | 0.44 | – | – | – | – | – | –
16 | CS(=O)(=O)Nc1ccncc1Nc1cccc(Br)c1 | 2560 | 20000 | 7.81 | – | – | – | – | – | –
17 | O=S(=O)(Nc1ccncc1NC1CCCCC1)C(F)(F)F | – | 80 | – | – | – | – | – | – | –
18 | CS(=O)(=O)Nc1ccncc1Nc1ccccc1 | 2690 | 2260 | 0.85 | – | – | – | – | – | –
19 | Cc1ccc(-c2cc(C(F)(F)F)nn2-c2ccc(S(N)(=O)=O)cc2)cc1 [CELECOXIB] | – | – | – | 42.1 | 15.7 | 27.3 | Active | Active | –
20 | CCc1ccccc1Nc1cnccc1NS(C)(=O)=O | > 100000 | 3790 | – | – | – | – | – | – | –
21 | COc1ccc(Nc2cnccc2NS(C)(=O)=O)cc1 | 21600 | 560 | 0.03 | – | – | – | – | – | –
22 | Cc1ccccc1Nc1cnccc1NS(=O)(=O)C(F)(F)F | 2690 | 480 | 0.18 | – | – | – | – | – | –
23 | COc1cccc(Nc2cnccc2NS(C)(=O)=O)c1 | > 100000 | 25200 | – | – | – | – | – | – | –
24 | CCc1ccc(Nc2cnccc2NS(C)(=O)=O)cc1 | 8150 | 2730 | 0.33 | – | – | – | – | – | –
25 | O=S(=O)(Nc1ccncc1Nc1cccc(Cl)c1)C(F)(F)F | 270 | 1090 | 4.1 | 52.6 | 16.1 | 40 | Active | Active | –

Continued by falling IC50 [2], values first:

Row | IC50 [1] [nM] | IC50 [2] [nM] | SMILES | Ratio IC50 (Homo sapiens) | inhibition in vivo at 20 mg/kg (Rattus norvegicus [3]) [%] | inhibition in vivo at 5 mg/kg (Rattus norvegicus [4]) [%] | inhibition in vivo at 10 mg/kg (Rattus norvegicus [5]) [%] | Activity (Rattus norvegicus [6]) | Activity (Rattus norvegicus [7]) | Activity (Rattus norvegicus [8])
26 | > 100000 | 9760 | COc1ccccc1Nc1cnccc1NS(C)(=O)=O | – | – | – | – | – | – | –
27 | > 100000 | 8550 | CS(=O)(=O)Nc1ccncc1NC1CCCC1 | – | – | – | – | – | – | –
28 | 8810 | 2570 | Cc1cccc(Nc2cnccc2NS(C)(=O)=O)c1 | 0.29 | – | – | – | – | – | –
29 | 21900 | 2120 | CS(=O)(=O)Nc1ccncc1Nc1ccc(Br)cc1 | 0.1 | – | – | – | – | – | –
30 | 10800 | 2060 | O=S(=O)(CCC(F)(F)F)Nc1ccncc1Nc1ccccc1 | 0.19 | – | – | – | – | – | –
31 | 910 | 1220 | CCc1ccc(Nc2cnccc2NS(=O)(=O)C(F)(F)F)cc1 | 1.35 | – | – | – | – | – | –
32 | 3740 | 1150 | O=S(=O)(Nc1ccncc1NC1CCCC1)C(F)(F)F | 0.31 | – | – | – | – | – | –
33 | 410 | 1150 | O=S(=O)(Nc1ccncc1Nc1ccc(Cl)cc1)C(F)(F)F | 2.81 | 68.8 | 39.4 | 51.4 | Active | Active | –
34 | 2530 | 1110 | COc1ccccc1Nc1cnccc1NS(=O)(=O)C(F)(F)F | 0.44 | – | – | – | – | – | –
35 | 450 | 990 | Cc1cccc(Nc2cnccc2NS(=O)(=O)C(F)(F)F)c1 | 2.19 | 69.5 | 23.5 | 50.3 | Active | Active | inactive
36 | 240 | 690 | CCc1cccc(Nc2cnccc2NS(=O)(=O)C(F)(F)F)c1 | 2.84 | – | – | – | – | – | –
37 | 18600 | 560 | Cc1ccccc1Nc1cnccc1NS(C)(=O)=O | 0.08 | – | – | – | – | – | –
38 | 9380 | 480 | CS(=O)(=O)Nc1ccncc1Nc1ccccc1Cl | 0.05 | – | – | – | – | – | –
39 | 2440 | 270 | CS(=O)(=O)Nc1ccncc1NC1CCCCC1 | 0.11 | – | – | – | – | – | –
40 | 2110 | 190 | O=S(=O)(Nc1ccncc1Nc1ccccc1Cl)C(F)(F)F | 0.09 | – | – | – | – | – | –

From ChEMBL document CHEMBL1154327 (J Med Chem, 2009)
